From ChEMBL document CHEMBL6177935, “Design and synthesis of novel multi-target tetrabromophthalimides as CBS and Topo-II inhibitors and DNA intercalators” (RSC Med Chem, 2024)
Calls of active or inactive are those of the source.

How the values were obtained:
Assay type in all cases: functional
Conditions in all cases: dose 100.0 µg/ml, pooled result: one value given for 15 cell lines, strains, targets or settings
HNO 97 cell line = experiment: Growth inhibition of human HNO 97 cells at 100 ug/ml measured after 48 hrs by SRB assay relative to control
How it was run: (§1)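 SRB screen on fifteen human cancer lines. Cells seeded at 3×10^3 per well and left 24 h to attach. A single concentration of 100 µg/mL was tested in triplicate wells for 48 h, with 1% v/v DMSO as vehicle control. Cells fixed in 20% TCA, stained with 0.4% SRB and read at 570 nm. Survival fraction = OD treated/OD control.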

HN = experiment: Growth inhibition of human HN cells at 100 ug/ml measured after 48 hrs by SRB assay relative to control; how it was run: as §1
MCF7 = experiment: Growth inhibition of human MCF7 cells at 100 ug/ml measured after 48 hrs by SRB assay relative to control; how it was run: as §1
MDA-MB-468 = experiment: Growth inhibition of human MDA-MB-468 cells at 100 ug/ml measured after 48 hrs by SRB assay relative to control; how it was run: as §1
Caco-2 = experiment: Growth inhibition of human Caco-2 cells at 100 ug/ml measured after 48 hrs by SRB assay relative to control; how it was run: as §1
HCT-116 = experiment: Growth inhibition of human HCT-116 cells at 100 ug/ml measured after 48 hrs by SRB assay relative to control; how it was run: as §1
HEp-2 = experiment: Growth inhibition of human HEp-2 cells at 100 ug/ml measured after 48 hrs by SRB assay relative to control; how it was run: as §1
HepG2 = experiment: Growth inhibition of human HepG2 cells at 100 ug/ml measured after 48 hrs by SRB assay relative to control; how it was run: as §1
A-431 = experiment: Growth inhibition of human A-431 cells at 100 ug/ml measured after 48 hrs by SRB assay relative to control; how it was run: as §1
A-375 = experiment: Growth inhibition of human A-375 cells at 100 ug/ml measured after 48 hrs by SRB assay relative to control; how it was run: as §1
NCI-H1299 = experiment: Growth inhibition of human NCI-H1299 cells at 100 ug/ml measured after 48 hrs by SRB assay relative to control; how it was run: as §1
A549 = experiment: Growth inhibition of human A549 cells at 100 ug/ml measured after 48 hrs by SRB assay relative to control; how it was run: as §1
PC-3 = experiment: Growth inhibition of human PC-3 cells at 100 ug/ml measured after 48 hrs by SRB assay relative to control; how it was run: as §1
FaDu = experiment: Growth inhibition of human FaDu cells at 100 ug/ml measured after 48 hrs by SRB assay relative to control; how it was run: as §1
HeLa = experiment: Growth inhibition of human HeLa cells at 100 ug/ml measured after 48 hrs by SRB assay relative to control; how it was run: as §1

Measured: growth inhibition (GI)

O=C1c2c(Br)c(Br)c(Br)c(Br)c2C(=O)N1c1ccc([Se][Se]c2ccc(N3C(=O)c4c(Br)c(Br)c(Br)c(Br)c4C3=O)cc2)cc1
active: HNO 97 cell line | HN | MCF7 | MDA-MB-468 | Caco-2 | HCT-116 | HEp-2 | HepG2 | A-431 | A-375 | NCI-H1299 | A549 | PC-3 | FaDu | HeLa

CC(=O)NC(=S)NN1C(=O)c2c(Br)c(Br)c(Br)c(Br)c2C1=O
active: HNO 97 cell line | HN | MCF7 | MDA-MB-468 | Caco-2 | HCT-116 | HEp-2 | HepG2 | A-431 | A-375 | NCI-H1299 | A549 | PC-3 | FaDu | HeLa

CC(=O)N1C(=O)c2c(Br)c(Br)c(Br)c(Br)c2C1=O
active: HNO 97 cell line | HN | MCF7 | MDA-MB-468 | Caco-2 | HCT-116 | HEp-2 | HepG2 | A-431 | A-375 | NCI-H1299 | A549 | PC-3 | FaDu | HeLa

CC(=O)N(NC(=S)NN1C(=O)c2c(Br)c(Br)c(Br)c(Br)c2C1=O)C(C)=O
active: HNO 97 cell line | HN | MCF7 | MDA-MB-468 | Caco-2 | HCT-116 | HEp-2 | HepG2 | A-431 | A-375 | NCI-H1299 | A549 | PC-3 | FaDu | HeLa
